Usually MIC stands for the lowest concentration that inhibits growth of the organism. Low values mean inhibition by little substance, high ones a need for much substance. What is called MIC50 is an inhibitory concentration at the 50% level, which refers to growth in some studies and to a panel of isolates in others. Low values mean higher susceptibility, high ones lower susceptibility. As a reminder, the half-life is the time in which the quantity being followed falls by half. Read a high half-life as slow loss.

These results are taken from ChEMBL document CHEMBL1275496, “In vivo pharmacodynamic target investigation for micafungin against Candida albicans and C. glabrata in a neutropenic murine candidiasis model” (Antimicrob Agents Chemother, 2008).

Molecules are shown by their SMILES. Converted amounts (≈) assume the structure as drawn. *1 amine or outer side, *2 acyl side, *3 side chain or, on linkers, in order; H or OH if unused. Where a SMILES comes first, the peptide text is derived from it. Bridges are numbered along the chain shown (N, C = ends). [ ]: non-standard residue; d: D form. The star is where a group is joined. hTyr(3S-OH,4S-OH,3'-OSO3H) = N[C@H](C(=O)O)[C@H](O)[C@@H](O)c1ccc(O)c(OS(=O)(=O)O)c1; Orn(4R-OH,5R-OH) = O=C([C@H](C[C@@H](O)[C@@H](O)N[*:3])N[*:1])[*:2]; Pro(3S-OH,4S-Me) = C[C@H]1CN[C@H](C(=O)O)[C@H]1O; X1 = CCCCCOc1ccc(-c2cc(-c3ccc(C(=O)*)cc3)no2)cc1; Gln(3R-OH) = NC(=O)C[C@@H](O)[C@H](N)C(=O)O; Hyp = O=C(O)[C@@H]1C[C@@H](O)CN1

Series [1] is described as follows: Ratio of AUC in ICR/Swiss neutropenic mouse at static dose of 3.76 mg/kg, ip after 24 hrs to MIC for Candida glabrata isolate 570. The following applies: route intraperitoneal. The class given is functional.
The test system of a further series is Nakaseomyces glabratus. The series is described as follows: Antifungal activity against Candida glabrata isolate 513 by CLSI method. The class given is functional. In short, it runs like this: (§1)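 Broth microdilution MIC per CLSI M27-A2. Two endpoints were read against the drug-free control well: partial inhibition (M1, CLSI recommended) and complete inhibition (M2). Tests were run in duplicate on four separate occasions, and the value is the mean.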

The nature of series [2]: Ratio of AUC in ICR/Swiss neutropenic mouse at static dose of 2.53 mg/kg, ip after 24 hrs to MIC for Candida albicans isolate 98-17. It is filed as functional. Particulars: route intraperitoneal.
The test system of a further series is Candida albicans. The series is described as follows: Antifungal activity against Candida albicans isolate 98-17 by CLSI method. The class given is functional. In short, it runs like this: as §1
Series [3] can be described thus: Ratio of AUC in ICR/Swiss neutropenic mouse at static dose of 2.84 mg/kg, ip after 24 hrs to MIC for Candida albicans isolate 98-210. The class given is functional. The following applies: route intraperitoneal.
The nature of series [4]: Ratio of fAUC in ICR/Swiss neutropenic mouse at static dose of 2.53 mg/kg, ip after 24 hrs to MIC for Candida albicans isolate 98-17. It is filed as functional. The following applies: route intraperitoneal.
Series [5] is described as follows: Ratio of fAUC in ICR/Swiss neutropenic mouse at static dose of 2.4 mg/kg, ip after 24 hrs to MIC for Candida glabrata isolate 35315. The class given is functional. The following applies: route intraperitoneal.
Series [6] can be described thus: Ratio of fAUC in ICR/Swiss neutropenic mouse at 1-Log kill dose of 1.40 mg/kg, ip after 24 hrs to MIC for Candida glabrata isolate 33609. Particulars: dose 1.4 mg/kg; route intraperitoneal. The class given is functional.
Series [7] in a line: Half life in Candida infected ICR/Swiss neutropenic mouse at 5 mg/kg, ip. It is filed as ADME, organism-based. Also on record: dose 5 mg/kg, route intraperitoneal. Particulars: in vivo. In short, it runs like this: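 Single intraperitoneal micafungin doses (80, 20, 5 mg/kg in 0.2 ml, 0.15 M NaCl) given to infected neutropenic mice. Serum was taken from 3 mice per time point at 1, 2, 4, 6, 8, 12, 24 and 48 h. Drug was measured by microbiologic assay with C. albicans K1 (LLOQ 0.12 μg/ml). Noncompartmental analysis; half-life by nonlinear least squares; AUC by trapezoidal rule.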

Turning to `CCCCCOc1ccc(-c2cc(-c3ccc(C(=O)N[C@H]4C[C@@H](O)[C@@H](O)NC(=O)[C@@H]5[C@@H](O)[C@@H](C)CN5C(=O)[C@H]([C@H](O)CC(N)=O)NC(=O)[C@H]([C@H](O)[C@@H](O)c5ccc(O)c(OS(=O)(=O)O)c5)NC(=O)[C@@H]5C[C@@H](O)CN5C(=O)[C@H]([C@@H](C)O)NC4=O)cc3)no2)cc1` [MICAFUNGIN] (X1-[Orn(4R-OH,5R-OH)]T[Hyp][hTyr(3S-OH,4S-OH,3'-OSO3H)][Gln(3R-OH)][Pro(3S-OH,4S-Me)]; lactam 1-C), the RatioAUC/MIC in [1] was 6933; in series [2] it was 2333; in series [3] it was 5200. Moreover, the values for the MIC against Nakaseomyces glabratus and against Candida albicans were 0.03 µg/mL (≈ 0.0236 µM) and 0.06 µg/mL (≈ 0.0472 µM), respectively. The MIC50 amounted to 0.016 µg/mL (≈ 0.0126 µM) in the series with Nakaseomyces glabratus and 0.03 µg/mL (≈ 0.0236 µM) in the series on Candida albicans. The fAUC/MIC amounted to 5.9 in series [4], 2.8 in series [5] and 6.5 in series [6]. Moreover, in series [7], the half-life was 7.5 h.
